pIC50, pKi: −log10 of the molar value.
What was measured:
[1] = target: Metabotropic glutamate receptor 5 (Rattus norvegicus, UniProt P31424); test: Displacement of [3H]3-methoxy-5-(pyridin-2-ylethynyl)pyridine from glutamate 5 receptor of rat cortical membranes; assay type: cell membranes, Membrane
Method in brief: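 Native mGlu5 in rat cortical membranes; displacement of bound [3H]-3-methoxy-5-(pyridin-2-ylethynyl)pyridine by test compound. Ki given as geometric mean with lower and upper limits and number of replicates.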

[2] = target: Metabotropic glutamate receptor 5 (Homo sapiens, UniProt P41594); test: Inhibitory concentration towards human glutamate receptor 5 in calcium flux assay; assay type: functional
Sequence of Metabotropic glutamate receptor 5 (Homo sapiens, UniProt P41594) (P41594 whole entry): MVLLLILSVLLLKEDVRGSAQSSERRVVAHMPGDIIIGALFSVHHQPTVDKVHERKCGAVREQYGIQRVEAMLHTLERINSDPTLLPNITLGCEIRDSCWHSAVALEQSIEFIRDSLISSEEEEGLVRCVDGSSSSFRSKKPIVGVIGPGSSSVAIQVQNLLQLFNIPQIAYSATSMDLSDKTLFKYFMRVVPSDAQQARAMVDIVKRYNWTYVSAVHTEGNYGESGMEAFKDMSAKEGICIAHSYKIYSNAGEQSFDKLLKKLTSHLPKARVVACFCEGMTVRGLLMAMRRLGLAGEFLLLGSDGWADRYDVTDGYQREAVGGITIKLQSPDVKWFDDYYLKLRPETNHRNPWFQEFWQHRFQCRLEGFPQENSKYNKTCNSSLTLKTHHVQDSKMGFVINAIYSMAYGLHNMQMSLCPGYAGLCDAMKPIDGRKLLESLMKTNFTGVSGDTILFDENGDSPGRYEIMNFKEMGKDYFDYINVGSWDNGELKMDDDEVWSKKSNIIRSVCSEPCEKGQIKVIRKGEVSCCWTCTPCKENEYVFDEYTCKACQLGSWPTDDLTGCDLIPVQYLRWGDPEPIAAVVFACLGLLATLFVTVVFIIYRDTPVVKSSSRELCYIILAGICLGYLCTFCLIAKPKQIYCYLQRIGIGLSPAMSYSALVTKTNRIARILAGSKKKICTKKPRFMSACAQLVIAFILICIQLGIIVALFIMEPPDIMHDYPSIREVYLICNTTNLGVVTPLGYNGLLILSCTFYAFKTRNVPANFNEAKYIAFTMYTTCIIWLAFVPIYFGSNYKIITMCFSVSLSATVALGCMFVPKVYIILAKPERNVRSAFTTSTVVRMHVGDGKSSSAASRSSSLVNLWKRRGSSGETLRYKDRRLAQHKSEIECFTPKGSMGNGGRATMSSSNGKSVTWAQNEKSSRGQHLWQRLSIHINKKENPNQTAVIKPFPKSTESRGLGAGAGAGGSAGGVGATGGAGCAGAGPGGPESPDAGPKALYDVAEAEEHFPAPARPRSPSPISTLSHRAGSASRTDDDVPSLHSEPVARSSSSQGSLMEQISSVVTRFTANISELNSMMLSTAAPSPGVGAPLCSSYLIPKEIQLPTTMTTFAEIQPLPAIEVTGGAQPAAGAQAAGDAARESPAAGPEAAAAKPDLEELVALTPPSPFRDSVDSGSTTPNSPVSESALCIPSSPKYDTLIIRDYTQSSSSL
Method in brief: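 Ltk cells stably expressing human recombinant mGlu5; glutamate as agonist. Cytosolic Ca2+ changes read by fura-2 fluorescence in an automated format. IC50 given as geometric mean with limits and replicate number.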

[3] = Half life in rat; assay type: ADME; settings: in vivo
Method in brief: (§1)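 Sprague-Dawley rats given 2 mg/kg iv (n = 2/group) and 10 mg/kg po (n = 3/group). Clearance, volume of distribution, half-life and oral bioavailability derived from plasma concentration profiles.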

[4] = Bioavailability in rat; assay type: ADME, organism-based; settings: in vivo; method in brief: as §1
[5] = Volume of distribution in rat; assay type: ADME, organism-based; settings: in vivo; method in brief: as §1
[6] = Plasma clearance in rat; assay type: ADME, organism-based; settings: read-out: Clp; method in brief: as §1
[7] = Maximum concentration in rat when administered at 10 mg/kg perorally; assay type: ADME, organism-based; parameters: dose 10 mg/kg, route oral; settings: in vivo, po
Method in brief: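 Sprague-Dawley rats dosed 10 mg/kg po (n = 3/group); maximum plasma concentration recorded.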

[8] = Brain level after 1 hr following 3 mg/kg dose administered intraperitoneally; assay type: ADME, organism-based; parameters: dose 3 mg/kg, route intraperitoneal; settings: rat, ip
Method in brief: (§2)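 Rats given 3 mg/kg ip; plasma and brain concentrations measured at 1 h after dosing.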

Rattus norvegicus [9] = test: In vivo receptor occupancy was determined in rats administered perorally after 2 hr; assay type: functional; settings: po
Method in brief: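 Sprague-Dawley rats dosed orally (n = 5–7/group); tail-vein radioligand given at Tmax, 2 h post-dose. Animals killed 1 min later and brain-bound tracer quantified. Occupancy ED50 from dose–response.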

[10] = Plasma level after 1 hr following 3 mg/kg dose administered intraperitoneally; assay type: ADME, organism-based; parameters: dose 3 mg/kg, route intraperitoneal; settings: rat, ip, read-out: Plasma Level; method in brief: as §2
Rattus norvegicus [11] = test: In vivo receptor occupancy was determined in rats administered intraperitoneally after 1 hr; assay type: functional; settings: ip
Rattus norvegicus [12] = test: Blockage of fear-conditioning in rats determined in the fear-potentiated startle (FPS) model of anxiety administered perorally after 1 hr; assay type: functional; settings: po
Method in brief: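 Fear-potentiated startle in Wistar rats (n = 8/group), acute oral dosing, tested 1 h after administration. Startle amplitude compared in dark versus light; ED50 for blocking fear expression.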

[13] = Brain level after 1 hr following 10 mg/kg dose administered intraperitoneally; assay type: ADME, organism-based; parameters: dose 10 mg/kg, route intraperitoneal; settings: rat, ip
Method in brief: (§3)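 Rats given 10 mg/kg ip; plasma and brain concentrations measured at 1 h after dosing.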

Rattus norvegicus [14] = test: In vivo receptor occupancy was determined in rats administered perorally after 30 min; assay type: functional; settings: po, 0.5 h
[15] = Plasma level after 1 hr following 10 mg/kg dose administered intraperitoneally; assay type: ADME, organism-based; parameters: dose 10 mg/kg, route intraperitoneal; settings: rat, ip, read-out: Plasma Level; method in brief: as §3

Sequence of Metabotropic glutamate receptor 5 (Rattus norvegicus, UniProt P31424) (P31424 whole entry): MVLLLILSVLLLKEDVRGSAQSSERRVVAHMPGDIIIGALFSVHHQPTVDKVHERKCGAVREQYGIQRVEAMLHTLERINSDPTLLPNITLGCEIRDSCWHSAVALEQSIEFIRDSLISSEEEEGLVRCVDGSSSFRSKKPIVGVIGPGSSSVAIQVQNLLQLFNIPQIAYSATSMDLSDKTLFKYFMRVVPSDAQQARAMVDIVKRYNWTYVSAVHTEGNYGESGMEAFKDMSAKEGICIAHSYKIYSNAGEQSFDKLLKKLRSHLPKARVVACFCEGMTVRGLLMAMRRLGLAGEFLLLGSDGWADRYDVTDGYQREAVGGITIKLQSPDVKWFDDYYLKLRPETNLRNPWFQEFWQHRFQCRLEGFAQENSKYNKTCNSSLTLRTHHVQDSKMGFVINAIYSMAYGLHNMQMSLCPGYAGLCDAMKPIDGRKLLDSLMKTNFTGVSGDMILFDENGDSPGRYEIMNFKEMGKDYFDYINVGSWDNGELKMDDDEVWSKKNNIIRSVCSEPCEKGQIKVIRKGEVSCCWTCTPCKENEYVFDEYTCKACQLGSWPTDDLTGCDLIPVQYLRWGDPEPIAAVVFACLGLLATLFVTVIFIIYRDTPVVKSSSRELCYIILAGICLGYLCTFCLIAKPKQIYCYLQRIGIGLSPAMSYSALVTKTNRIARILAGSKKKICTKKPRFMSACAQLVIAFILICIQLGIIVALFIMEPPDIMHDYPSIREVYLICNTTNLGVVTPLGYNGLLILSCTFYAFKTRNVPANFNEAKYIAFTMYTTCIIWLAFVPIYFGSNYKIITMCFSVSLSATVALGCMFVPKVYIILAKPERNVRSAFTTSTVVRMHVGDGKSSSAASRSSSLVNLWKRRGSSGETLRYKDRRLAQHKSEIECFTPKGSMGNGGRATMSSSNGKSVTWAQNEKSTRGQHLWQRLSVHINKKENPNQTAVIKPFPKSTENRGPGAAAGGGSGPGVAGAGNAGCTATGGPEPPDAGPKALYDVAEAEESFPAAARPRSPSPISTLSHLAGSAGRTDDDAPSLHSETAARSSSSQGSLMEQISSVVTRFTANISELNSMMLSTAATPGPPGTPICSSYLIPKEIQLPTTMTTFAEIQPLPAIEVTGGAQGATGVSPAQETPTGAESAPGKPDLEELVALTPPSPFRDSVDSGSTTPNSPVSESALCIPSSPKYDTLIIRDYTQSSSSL

Compound | pKi [1] | pIC50 [2] | clearance [6] | Cmax [7] | further results
N#Cc1cccc(-n2ccc(-c3ccccn3)n2)c1 | 6.28 | 6.36 |  |  | 
N#Cc1cccc(-c2ccn(-c3ccccn3)n2)c1 | < 6.22 | 5.44 |  |  | 
N#Cc1cccc(-c2cnn(-c3ccccn3)c2)c1 | < 6.20 | 6.05 |  |  | 
N#Cc1cccc(-c2cn(-c3ccccn3)nn2)c1 | < 6.20 | < 5.00 |  |  | 
N#Cc1cccc(-n2cc(-c3ccccn3)nn2)c1 | < 6.22 | 6.01 |  |  | 
N#Cc1cccc(-c2cnn(-c3ccccn3)n2)c1 | 6.70 | 6.68 | 15.1 mL/min/kg | 2700 nM | half-life [3]: 1.7 h; bioavailability [4]: 13%; Vd [5]: 1 L/kg
N#Cc1cccc(-n2ncc(-c3ccccn3)n2)c1 | 6.52 | 7.10 | 15.7 mL/min/kg | 600 nM | half-life [3]: 2.5 h; bioavailability [4]: 3%; Vd [5]: 1.1 L/kg
N#Cc1cc(F)cc(-n2nnc(-c3ccccn3)n2)c1 | 8.00 | 8.40 | 16.9 mL/min/kg | 2500 nM | concentration at 1 h [8]: 2400 nM; ED50 (Rattus norvegicus [9]): 3.6 mg/kg; concentration at 1 h [10]: 2700 nM; bioavailability [4]: 26%; Vd [5]: 1.1 L/kg; ED50 (Rattus norvegicus [11]): 1.3 mg/kg
N#Cc1cccc(-n2cc(-c3ccccn3)cn2)c1 | 6.60 | 6.85 | 9.7 mL/min/kg | 1200 nM | half-life [3]: 5.5 h; bioavailability [4]: 3%; Vd [5]: 3.7 L/kg
N#Cc1cccc(-c2ncn(-c3ccccn3)n2)c1 | < 6.22 | 5.21 |  |  | 
N#Cc1cccc(-n2cnc(-c3ccccn3)n2)c1 | < 6.22 | 6.16 |  |  | 
N#Cc1cccc(-c2ccn(-c3ccccn3)c2)c1 | < 6.22 | 5.34 |  |  | 
N#Cc1cccc(-n2ccc(-c3ccccn3)c2)c1 | < 6.22 | 6.72 | 32.5 mL/min/kg | 900 nM | half-life [3]: 1.7 h; bioavailability [4]: 4%; Vd [5]: 3.6 L/kg
N#Cc1cccc(-c2nc(-c3ccccn3)no2)c1 | 6.31 |  |  |  | 
N#Cc1cccc(-c2cn(-c3ccccn3)cn2)c1 | < 6.22 | < 5.00 |  |  | 
N#Cc1cccc(-n2cnc(-c3ccccn3)c2)c1 | < 6.22 | 5.94 |  |  | 
N#Cc1cccc(-n2nnc(-c3ccccn3)n2)c1 | 6.72 | 7.15 | 32.9 mL/min/kg | 5800 nM | ED50 (Rattus norvegicus [12]): 5.4 mg/kg; concentration at 1 h [13]: 15300 nM; ED50 (Rattus norvegicus [14]): 3 mg/kg; ED50 (Rattus norvegicus [11]): 3 mg/kg; concentration at 1 h [15]: 10500 nM
N#Cc1cccc(-c2nnn(-c3ccccn3)n2)c1 | 6.35 | 6.57 |  |  | 

Reference: ChEMBL document CHEMBL1138743, “Discovery of novel heteroarylazoles that are metabotropic glutamate subtype 5 receptor antagonists with anxiolytic activity” (J Med Chem, 2004)
